Data published in ChEMBL document CHEMBL4808222, “Design and Synthesis of Novel Spiro Derivatives as Potent and Reversible Monoacylglycerol Lipase (MAGL) Inhibitors: Bioisosteric Transformation from 3-Oxo-3,4-dihydro-2H-benzo[b][1,4]oxazin-6-yl Moiety” (J Med Chem, 2021).
Values after ≈ are worked out from the molar mass of the structure shown.

How the values were obtained:
[1] = Lipophilicity, logD of the compound at pH 7.4 by UPHLC analysis; format: physicochemical; conditions: buffer
[2] = Aqueous solubility of the compound in pH 6.8 JP2 fluid measured after 18 hrs by shake flask method based UHPLC analysis; format: physicochemical
[3] = Drug uptake in C57BL/6J Jcl mouse assessed as plasma concentration at 0.1 mg/kg, po measured after 60 mins by LC-MS/MS analysis; format: ADME, organism-based; conditions: read-out: Drug uptake
Method in brief: (§1)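 Male C57BL/6J Jcl mice, 8 weeks old, given a single oral dose as a suspension in 0.5% methylcellulose at 10 mL/kg. Plasma and brain hemispheres collected 60 min post-dose (n = 4 per group). Levels measured by LC/MS/MS.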

[4] = Drug uptake in C57BL/6J Jcl mouse assessed as plasma concentration at 0.3 mg/kg, po measured after 60 mins by LC-MS/MS analysis; format: ADME, organism-based; conditions: read-out: Drug uptake; method in brief: as §1
[5] = Drug uptake in C57BL/6J Jcl mouse assessed as plasma concentration at 1 mg/kg, po measured after 60 mins by LC-MS/MS analysis; format: ADME, organism-based; conditions: read-out: Drug uptake; method in brief: as §1
[6] = Drug uptake in C57BL/6J Jcl mouse assessed as plasma concentration at 3 mg/kg, po measured after 60 mins by LC-MS/MS analysis; format: ADME, organism-based; conditions: read-out: Drug uptake; method in brief: as §1
[7] = Drug uptake in C57BL/6J Jcl mouse assessed as plasma concentration at 10 mg/kg, po measured after 60 mins by LC-MS/MS analysis; format: ADME, organism-based; conditions: read-out: Drug uptake; method in brief: as §1
[8] = Drug uptake in C57BL/6J Jcl mouse assessed as brain concentration at 0.1 mg/kg, po measured after 60 mins by LC-MS/MS analysis; format: ADME, organism-based; conditions: read-out: Drug uptake; method in brief: as §1
[9] = Drug uptake in C57BL/6J Jcl mouse assessed as brain concentration at 0.3 mg/kg, po measured after 60 mins by LC-MS/MS analysis; format: ADME, organism-based; conditions: read-out: Drug uptake; method in brief: as §1
[10] = Drug uptake in C57BL/6J Jcl mouse assessed as brain concentration at 1 mg/kg, po measured after 60 mins by LC-MS/MS analysis; format: ADME, organism-based; conditions: read-out: Drug uptake; method in brief: as §1
[11] = Drug uptake in C57BL/6J Jcl mouse assessed as brain concentration at 3 mg/kg, po measured after 60 mins by LC-MS/MS analysis; format: ADME, organism-based; conditions: read-out: Drug uptake; method in brief: as §1
[12] = Drug uptake in C57BL/6J Jcl mouse assessed as brain concentration at 10 mg/kg, po measured after 60 mins by LC-MS/MS analysis; format: ADME, organism-based; conditions: read-out: Drug uptake; method in brief: as §1

Row | logD [1] | Compound | further results
1 | 3 | O=C1CCC(CCC(=O)N2CCC(COc3ccc(F)cc3Cl)CC2)N1 (stereo unspecified) | 
2 | 2.4 | Cc1cc(COC2CN(C(=O)[C@H]3C[C@]4(COC(=O)N4)C3)C2)ccc1Cl | 
3 | 2.8 | CC(Oc1ccc(F)cc1Cl)C1CCN(C(=O)[C@H]2C[C@]3(COC(=O)N3)C2)CC1 (stereo partly specified) | 
4 | 2.5 | O=C1N[C@]2(CO1)C[C@H](C(=O)N1CC(OCc3ccc(C(F)(F)F)c(C(F)(F)F)c3)C1)C2 | 
5 | 2.5 | O=C1N[C@]2(CO1)C[C@H](C(=O)N1CC(OCc3ccc(Cl)cc3Cl)C1)C2 | 
6 | 2.7 | O=C1CC[C@@H](CCC(=O)N2CCC(COc3ccc(F)cc3Cl)CC2)N1 | 
7 | 2.4 | O=C1N[C@]2(CO1)C[C@H](C(=O)N1CC(OCc3ccc(C(F)(F)F)c(Cl)c3)C1)C2 | 
8 | 3.1 | O=C1CCC2(CCCN(C(=O)N3CCC(COc4ccc(F)cc4Cl)CC3)C2)N1 (stereo unspecified) | 
9 | 2.7 | O=C1CCC(COC(=O)N2CCC(COc3ccc(F)cc3Cl)CC2)N1 (stereo unspecified) | 
10 | 2.6 | O=C1N[C@]2(CO1)C[C@H](C(=O)N1CCC(COc3ccc(F)cc3Cl)CC1)C2 | 
11 | 3.1 | CCC(Oc1ccc(F)cc1Cl)C1CCN(C(=O)[C@H]2C[C@]3(COC(=O)N3)C2)CC1 (stereo partly specified) | 
12 | 3 | O=C1COc2ncc(C(=O)N3CCC(COc4ccc(F)cc4Cl)CC3)cc2N1 | 
13 | 2.7 | O=C1COCC(CCC(=O)N2CCC(COc3ccc(F)cc3Cl)CC2)N1 (stereo unspecified) | 
14 | 2.3 | Cc1ccc(COC2CN(C(=O)[C@H]3C[C@]4(COC(=O)N4)C3)C2)cc1Cl | solubility thermodynamic at 18 h [2]: 330 µg/mL (≈ 905 µM); concentration at 1 h [3]: 17 ng/mL; concentration at 1 h [4]: 62 ng/mL; concentration at 1 h [5]: 163 ng/mL; concentration at 1 h [6]: 457 ng/mL; concentration at 1 h [7]: 1520 ng/mL; concentration at 1 h [8]: 31 ng/g; concentration at 1 h [9]: 99 ng/g; concentration at 1 h [10]: 169 ng/g; concentration at 1 h [11]: 322 ng/g; concentration at 1 h [12]: 711 ng/g
15 | 2.7 | O=C1CC[C@H](CCC(=O)N2CCC(COc3ccc(F)cc3Cl)CC2)N1 | 
